Data set [1] deals with Plasmodium yoelii. In words: Protection against Plasmodium yoelii sporozoite infected mice (Mus musculus) at 160 mg/kg peroral dose. The format is functional, organism-based. Set-up: dose 160 mg/kg. Summed up: (§1)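 Mice challenged with Plasmodium yoelii sporozoites received a single oral dose of the test compound. Protection was scored at day 6 as the number of parasite-free mice out of 5 per dose group. The minimum active dose was taken as the lowest dose giving activity.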

The test system of data set [2] is Plasmodium yoelii. In words: Protection against Plasmodium yoelii sporozoite infected mice (Mus musculus) at 40 mg/kg peroral dose. The data set is classed as functional, organism-based. The arrangement: dose 40 mg/kg. Summed up:
as §1

Data set [3] relates to Plasmodium yoelii. The experiment in a line: Protection against Plasmodium yoelii sporozoite infected mice (Mus musculus) as minimal active peroral dose. The data set is classed as functional. Summed up:
as §1

Data set [4] can be described thus: Metabolic stability assessed as half life in human liver microsomes. (In general: Liver microsomes are vesicles of endoplasmic reticulum, rich in cytochrome P450 enzymes.)
Data set [5] can be described thus: Metabolic stability assessed as half life in mouse liver microsomes.
The subject of a further data set is Plasmodium berghei. The experiment in a line: Antimalarial activity against Plasmodium berghei infected mice (Mus musculus). The data set is classed as functional, organism-based.
In data set [6] the test system is Plasmodium falciparum. The experiment in a line: Antimalarial activity against pyrimethamine-sensitive Plasmodium falciparum D6. The data set is classed as functional, organism-based.
Data set [7] relates to Plasmodium falciparum. The experiment in a line: Antimalarial activity against pyrimethamine-resistant Plasmodium falciparum W2. The format is functional, organism-based.
The test system of data set [8] is Plasmodium yoelii. In words: Protection against Plasmodium yoelii sporozoite infected mice (Mus musculus) as minimal active perorally daily dose over 3 days. The format is functional. Summed up: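 Mice were challenged with P. yoelii sporozoites and dosed orally once daily for 3 consecutive days (days −1, 0, +1), starting the day before challenge. Protection was scored at day 6 as protected mice out of 5 per dose. The minimum active dose was taken from the dose series.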

For the next data set, the system named is Plasmodium cynomolgi. In words: Prophylactic parasite potency against Plasmodium cynomolgi sporozoite challenged rhesus monkey at 30 mg/kg/day Intramuscular dose for 3 days. The format is functional. The essentials: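 Rhesus monkeys were inoculated with P. cynomolgi sporozoites and given 30 mg/kg IM once daily for 3 days, starting the day before inoculation; two monkeys per group, with untreated controls. Blood smears were taken daily from day 6 for 21 days, then 3×/week for 4 weeks, then 2×/week to 100 days after the last dose. Patency was the first smear-positive day.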

The subject of data set [9] is Plasmodium yoelii. The experiment in a line: Protection against Plasmodium yoelii sporozoite infection in mice (Mus musculus) at 10 mg/kg peroral dose. The format is functional, organism-based. Set-up: dose 10 mg/kg. The essentials:
as §1

Data set [10] deals with Plasmodium yoelii. The experiment in a line: Protection against Plasmodium yoelii sporozoite infected mice (Mus musculus) at 480 mg/kg peroral dose. The data set is classed as functional, organism-based. The arrangement: dose 480 mg/kg.
Data set [11] has as its system Plasmodium yoelii. The experiment in a line: Protection against Plasmodium yoelii sporozoite infected mice (Mus musculus) at 120 mg/kg peroral dose. The data set is classed as functional, organism-based. Set-up: dose 120 mg/kg.
A short description of data set [12]: Half life in iv dosed rat plasma. The format is ADME, organism-based.

Active and inactive are the calls of the source.

For the compound `CC(C)N/C(=N/C1=NC(=O)C(=O)N1c1ccc(Cl)c(Cl)c1)NC(=O)C(C)C`, the outcome in the data set on Plasmodium yoelii [1] and in the data set with Plasmodium yoelii [2] was Active. In the data set with Plasmodium yoelii [3], this compound registered an Activity below 10 mg/kg. Moreover, the half-life in data set [4] (liver microsomes) and in [5] (liver microsomes) was below 10 min in each case.
Consider `CCC(CC)c1nc(Nc2ccc(Cl)c(Cl)c2)nc(NC(C)C)n1`, for which the result in the data set on Plasmodium berghei, in the data set on Plasmodium falciparum [6] and in the data set with Plasmodium falciparum [7] was inactive. The half-life in data set [4] (liver microsomes) and in data set [5] (liver microsomes) was above 60 min throughout.
Consider `CC(C)C(=O)N/C(=N/C1=NC(=O)C(=O)N1C(C)C)Nc1ccc(Cl)c(Cl)c1`, for which the Activity is below 30 mg/kg in the data set with Plasmodium yoelii [8] and above 160 mg/kg in the data set on Plasmodium yoelii [3].
In the case of `CC(C)Nc1nc(Nc2ccc(Cl)c(Cl)c2)nc(C(C)C)n1`, the result with Plasmodium berghei, with Plasmodium falciparum [6] and in the data set with Plasmodium falciparum [7] was inactive.
As to `CC(C)N1C(=O)C(=O)N=C1N/C(=N\C(=O)OC(C)(C)C)Nc1ccc(Cl)c(Cl)c1`, the Activity in the data set on Plasmodium cynomolgi was 68 days.
Regarding `CCCC(=O)N/C(=N\C1=NC(=O)C(=O)N1c1ccc(Cl)c(Cl)c1)NC(C)C`, the outcome with Plasmodium yoelii [1], in the data set on Plasmodium yoelii [2] and with Plasmodium yoelii [9] was Active. In the data set on Plasmodium yoelii [3], this compound returned an Activity below 10 mg/kg. The half-life in data set [4] (liver microsomes) and in [5] (liver microsomes) was below 10 min each time.
Regarding `CCC(CC)C(=O)N/C(=N/C1=NC(=O)C(=O)N1C(C)C)Nc1ccc(Cl)c(Cl)c1`, the Activity in the data set on Plasmodium yoelii [8] is 7.5 mg/kg; in the data set on Plasmodium yoelii [3], above 160 mg/kg; in the data set with Plasmodium cynomolgi, 17 days. Besides, the half-life in data set [4] (liver microsomes) and in data set [5] (liver microsomes) was above 60 min each time.
As to `CC(C)N1C(=O)C(=O)N=C1/N=C(/NC(=O)C(C)(C)C)Nc1ccc(Cl)c(Cl)c1`, the values for the Activity with Plasmodium yoelii [8], in the data set with Plasmodium yoelii [3] and in the data set with Plasmodium cynomolgi were above 480 mg/kg, above 160 mg/kg and 40 days, respectively. Besides, the result in the data set on Plasmodium yoelii [10] and with Plasmodium yoelii [11] was inactive. For the same compound, the half-life in data set [4] (microsomes) and in data set [5] (microsomes) was above 60 min each time.
As to `CCCc1nc(Nc2ccc(Cl)c(Cl)c2)nc(NC(C)C)n1`, the outcome in the data set on Plasmodium berghei, with Plasmodium falciparum [6] and in the data set on Plasmodium falciparum [7] was inactive.
For the compound `CCC(CC)C(=O)N/C(=N\C1=NC(=O)C(=O)N1c1ccc(Cl)c(Cl)c1)NC(C)C`, the outcome with Plasmodium yoelii [1] was Active. Also, the Activity with Plasmodium yoelii [3] is below 10 mg/kg; in the data set with Plasmodium cynomolgi, 15 days. For the same compound, the half-life in data set [4] (liver microsomes), in data set [5] (liver microsomes) and in data set [12] was below 10 min throughout.

Broadly, the half-life is the time needed for the level to fall by half in the phase considered.
